Values after ≈ are worked out from the molar mass of the structure shown.
What was measured:
Mus musculus [1] = species: Mus musculus; assay: In vitro efficacy on humoral immune response by Mishell-Dutton assay (MD).; format: functional
How it was run: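 Spleen lymphocytes from female OF1 mice (ca. 10 x 10^6) cultured 3 days with sheep erythrocytes (ca. 30 x 10^6) and test compound. Cells then plated on agar with fresh erythrocytes; plaques form by complement lysis. Read-out is the count of antibody-producing plaque-forming cells. Cyclosporin A run in parallel.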

Mus musculus [2] = species: Mus musculus; assay: In vitro efficacy to suppress lymphocyte proliferation as measured by the incorporation of a labeled precursor ([3H]- thymidine) into DNA in Mixed Lymphocyte reaction (MLR).; format: functional
How it was run: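 Cells from spleens of female CBA mice aged 8–10 weeks (ca. 5 x 10^5). Compounds made up at 20 mg/mL in 9:1 (v/v) ethanol/Tween 80, then diluted in saline before adding to medium. Four concentrations per compound across 1.8–1000 ng/mL, in triplicate cultures. IC50 is the calculated concentration giving 50% inhibition of proliferation. Cyclosporin A run in parallel as control.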

SMILES: C/C=C/C[C@@H](C)[C@@H](O)[C@H]1C(=O)N[C@@H](CC)C(=O)N(C)CC(=O)N(C)[C@@H](CC(C)C)C(=O)N[C@@H](C(C)C)C(=O)N(C)[C@@H](CC(C)C)C(=O)N[C@@H](C)C(=O)N[C@H](COC/C=C/CO)C(=O)N(C)[C@@H](CC(C)C)C(=O)N(C)[C@@H](CC(C)C)C(=O)N(C)[C@@H](C(C)C)C(=O)N1C
- IC50 (Mus musculus [1]): 0.036 µg/mL (≈ 0.0279 µM)
- IC50 (Mus musculus [2]): 0.07 µg/mL (≈ 0.0543 µM)

SMILES: C/C=C/C[C@@H](C)[C@@H](O)[C@H]1C(=O)N[C@@H](CC)C(=O)N(C)CC(=O)N(C)[C@@H](CC(C)C)C(=O)N[C@@H](C(C)C)C(=O)N(C)[C@@H](CC(C)C)C(=O)N[C@@H](C)C(=O)N[C@H](COCC#N)C(=O)N(C)[C@@H](CC(C)C)C(=O)N(C)[C@@H](CC(C)C)C(=O)N(C)[C@@H](C(C)C)C(=O)N1C
- IC50 (Mus musculus [1]): 0.023 µg/mL (≈ 0.0183 µM)
- IC50 (Mus musculus [2]): 0.01 µg/mL (≈ 0.00795 µM)

SMILES: C/C=C/C[C@@H](C)[C@@H](O)[C@H]1C(=O)N[C@@H](CC)C(=O)N(C)CC(=O)N(C)[C@@H](CC(C)C)C(=O)N[C@@H](C(C)C)C(=O)N(C)[C@@H](CC(C)C)C(=O)N[C@@H](C)C(=O)N[C@H](COCC(C)(C)O)C(=O)N(C)[C@@H](CC(C)C)C(=O)N(C)[C@@H](CC(C)C)C(=O)N(C)[C@@H](C(C)C)C(=O)N1C
- IC50 (Mus musculus [1]): 0.078 µg/mL (≈ 0.0604 µM)
- IC50 (Mus musculus [2]): 0.05 µg/mL (≈ 0.0387 µM)

SMILES: C/C=C/C[C@@H](C)[C@@H](O)[C@H]1C(=O)N[C@@H](CC)C(=O)N(C)CC(=O)N(C)[C@@H](CC(C)C)C(=O)N[C@@H](C(C)C)C(=O)N(C)[C@@H](CC(C)C)C(=O)N[C@@H](C)C(=O)N[C@H](COCC(=O)OC(C)C)C(=O)N(C)[C@@H](CC(C)C)C(=O)N(C)[C@@H](CC(C)C)C(=O)N(C)[C@@H](C(C)C)C(=O)N1C
- IC50 (Mus musculus [1]): 0.725 µg/mL (≈ 0.55 µM)
- IC50 (Mus musculus [2]): 0.1 µg/mL (≈ 0.0758 µM)

SMILES: C/C=C/C[C@@H](C)[C@@H](O)[C@H]1C(=O)N[C@@H](CC)C(=O)N(C)CC(=O)N(C)[C@@H](CC(C)C)C(=O)N[C@@H](C(C)C)C(=O)N(C)[C@@H](CC(C)C)C(=O)N[C@@H](C)C(=O)N[C@H](COCCOCC(=O)OC(C)C)C(=O)N(C)[C@@H](CC(C)C)C(=O)N(C)[C@@H](CC(C)C)C(=O)N(C)[C@@H](C(C)C)C(=O)N1C
- IC50 (Mus musculus [1]): 0.078 µg/mL (≈ 0.0572 µM)
- IC50 (Mus musculus [2]): 0.05 µg/mL (≈ 0.0367 µM)

SMILES: C/C=C/C[C@@H](C)[C@@H](O)[C@H]1C(=O)N[C@@H](CC)C(=O)N(C)CC(=O)N(C)[C@@H](CC(C)C)C(=O)N[C@@H](C(C)C)C(=O)N(C)[C@@H](CC(C)C)C(=O)N[C@@H](C)C(=O)N[C@H](COCCC2OCCCO2)C(=O)N(C)[C@@H](CC(C)C)C(=O)N(C)[C@@H](CC(C)C)C(=O)N(C)[C@@H](C(C)C)C(=O)N1C
- IC50 (Mus musculus [1]): 0.21 µg/mL (≈ 0.158 µM)
- IC50 (Mus musculus [2]): 0.12 µg/mL (≈ 0.09 µM)

SMILES: C/C=C/C[C@@H](C)[C@@H](O)[C@H]1C(=O)N[C@@H](CC)C(=O)N(C)CC(=O)N(C)[C@@H](CC(C)C)C(=O)N[C@@H](C(C)C)C(=O)N(C)[C@@H](CC(C)C)C(=O)N[C@@H](C)C(=O)N[C@H](COCCOCCOCCO)C(=O)N(C)[C@@H](CC(C)C)C(=O)N(C)[C@@H](CC(C)C)C(=O)N(C)[C@@H](C(C)C)C(=O)N1C
- IC50 (Mus musculus [1]): 0.1 µg/mL (≈ 0.074 µM)
- IC50 (Mus musculus [2]): 0.47 µg/mL (≈ 0.348 µM)

SMILES: C/C=C/C[C@@H](C)[C@@H](O)[C@H]1C(=O)N[C@@H](CC)C(=O)N(C)CC(=O)N(C)[C@@H](CC(C)C)C(=O)N[C@@H](C(C)C)C(=O)N(C)[C@@H](CC(C)C)C(=O)N[C@@H](C)C(=O)N2CCCC[C@@H]2C(=O)N(C)[C@@H](CC(C)C)C(=O)N(C)[C@@H](CC(C)C)C(=O)N(C)[C@@H](C(C)C)C(=O)N1C
- IC50 (Mus musculus [2]): 0.029 µg/mL (≈ 0.0233 µM)

SMILES: C/C=C/C[C@@H](C)[C@@H](O)[C@H]1C(=O)N[C@@H](CC)C(=O)N(C)CC(=O)N(C)[C@@H](CC(C)C)C(=O)N[C@@H](C(C)C)C(=O)N(C)[C@@H](CC(C)C)C(=O)N[C@@H](C)C(=O)N2COC[C@@H]2C(=O)N(C)[C@@H](CC(C)C)C(=O)N(C)[C@@H](CC(C)C)C(=O)N(C)[C@@H](C(C)C)C(=O)N1C
- IC50 (Mus musculus [2]): 0.118 µg/mL (≈ 0.0959 µM)

SMILES: C/C=C/C[C@@H](C)[C@@H](O)[C@H]1C(=O)N[C@@H](CC)C(=O)N(C)CC(=O)N(C)[C@@H](CC(C)C)C(=O)N[C@@H](C(C)C)C(=O)N(C)[C@@H](CC(C)C)C(=O)N[C@@H](C)C(=O)N[C@H](COCCCO)C(=O)N(C)[C@@H](CC(C)C)C(=O)N(C)[C@@H](CC(C)C)C(=O)N(C)[C@@H](C(C)C)C(=O)N1C
- IC50 (Mus musculus [1]): 0.009 µg/mL (≈ 0.00705 µM)
- IC50 (Mus musculus [2]): 0.02 µg/mL (≈ 0.0157 µM)
